Several values for one entry are separate records, joined by “and”; a condition that tells them apart may be missing. Equal entries are not always repeated.
Columns and labels:
Fibroblast = assay: Multiplex assay against human fibroblast; type: toxicity, cell-based
Summary of the method: (§1)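 On a CQ1 microscope at 37°C and 5% CO2, live cells were imaged after compound addition. They had been stained at seeding with Hoechst33342, BioTracker Green Microtubule Cytoskeleton Dye, MitoTracker Red and Annexin V Alexa Fluor 680. CellPathfinder machine-learning gating assigned cells to Hoechst high-intensity objects or normal cells, normal cells to healthy, pyknosed or fragmented nuclei, and pyknosed cells to mitotic or apoptotic. Tubulin, mitochondrial-mass and membrane-permeability phenotypes are per cents of healthy-nucleus cells.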

HEK-293T = assay: Multiplex assay against HEK293T; type: toxicity, cell-based; details: human; summary of the method: as §1
[1] = 12 h, 1 µM, compound concentration 1 uM
[2] = 12 h, 10 µM, compound concentration 10 uM
[3] = 24 h, 1 µM, compound concentration 1 uM
[4] = 24 h, 10 µM, compound concentration 10 uM
[5] = 48 h, 1 µM, compound concentration 1 uM
[6] = 48 h, 10 µM, compound concentration 10 uM

NCCc1cn(S(=O)(=O)c2c(Cl)nc3sccn23)c2ccccc12.O=C(O)C(=O)O
Population Apoptotic (%) (Fibroblast; [1]): 45%
Population Fragmented Nuclei (%) (Fibroblast; [1]): 20% and 34%
Population Healthy Nuclei (%) (Fibroblast; [1]): 65% and 37%
Population Hoechst High Intensity Objects (%) (Fibroblast; [1]): 4% and 3%
Population Membrane Permeable-Phenotype (%) (Fibroblast; [1]): 0% and 13%
Population Mitochondria Different-Phenotype (%) (Fibroblast; [1]): 5% and 8%
Population Mitotic Cells (%) (Fibroblast; [1]): 55% and 54%
Population Normal (%) (Fibroblast; [1]): 95% and 96%
Population Pyknosed Nuclei (%) (Fibroblast; [1]): 14% and 28%
Population Tubulin-Different-Phenotype (%) (Fibroblast; [1]): 40% and 62%
Total Cell Count (Fibroblast; [1]): 146 and 170
Population Apoptotic (%) (Fibroblast; [2]): 78% and 57%
Population Fragmented Nuclei (%) (Fibroblast; [2]): 20% and 24%
Population Healthy Nuclei (%) (Fibroblast; [2]): 56% and 44%
Population Hoechst High Intensity Objects (%) (Fibroblast; [2]): 6%
Population Membrane Permeable-Phenotype (%) (Fibroblast; [2]): 0% and 5%
Population Mitochondria Different-Phenotype (%) (Fibroblast; [2]): 40% and 34%
Population Mitotic Cells (%) (Fibroblast; [2]): 21% and 42%
Population Normal (%) (Fibroblast; [2]): 93%
Population Pyknosed Nuclei (%) (Fibroblast; [2]): 22% and 30%
Population Tubulin-Different-Phenotype (%) (Fibroblast; [2]): 90% and 89%
Total Cell Count (Fibroblast; [2]): 177 and 219
Population Apoptotic (%) (Fibroblast; [3]): 50% and 46%
Population Fragmented Nuclei (%) (Fibroblast; [3]): 21% and 35%
Population Healthy Nuclei (%) (Fibroblast; [3]): 64% and 44%
Population Hoechst High Intensity Objects (%) (Fibroblast; [3]): 3% and 4%
Population Membrane Permeable-Phenotype (%) (Fibroblast; [3]): 0% and 18%
Population Mitochondria Different-Phenotype (%) (Fibroblast; [3]): 13% and 11%
Population Mitotic Cells (%) (Fibroblast; [3]): 50% and 53%
Population Normal (%) (Fibroblast; [3]): 96% and 95%
Population Pyknosed Nuclei (%) (Fibroblast; [3]): 13% and 20%
Population Tubulin-Different-Phenotype (%) (Fibroblast; [3]): 42% and 70%
Total Cell Count (Fibroblast; [3]): 156 and 166
Population Apoptotic (%) (Fibroblast; [4]): 77% and 72%
Population Fragmented Nuclei (%) (Fibroblast; [4]): 22% and 30%
Population Healthy Nuclei (%) (Fibroblast; [4]): 62% and 51%
Population Hoechst High Intensity Objects (%) (Fibroblast; [4]): 3% and 7%
Population Membrane Permeable-Phenotype (%) (Fibroblast; [4]): 0% and 5%
Population Mitochondria Different-Phenotype (%) (Fibroblast; [4]): 58% and 32%
Population Mitotic Cells (%) (Fibroblast; [4]): 22% and 27%
Population Normal (%) (Fibroblast; [4]): 96% and 92%
Population Pyknosed Nuclei (%) (Fibroblast; [4]): 14% and 18%
Population Tubulin-Different-Phenotype (%) (Fibroblast; [4]): 89% and 81%
Total Cell Count (Fibroblast; [4]): 193 and 237
Population Apoptotic (%) (Fibroblast; [5]): 50% and 54%
Population Fragmented Nuclei (%) (Fibroblast; [5]): 27% and 38%
Population Healthy Nuclei (%) (Fibroblast; [5]): 63% and 47%
Population Hoechst High Intensity Objects (%) (Fibroblast; [5]): 4% and 6%
Population Membrane Permeable-Phenotype (%) (Fibroblast; [5]): 2% and 9%
Population Mitotic Cells (%) (Fibroblast; [5]): 50% and 45%
Population Normal (%) (Fibroblast; [5]): 95% and 93%
Population Pyknosed Nuclei (%) (Fibroblast; [5]): 9% and 14%
Population Tubulin-Different-Phenotype (%) (Fibroblast; [5]): 46% and 58%
Total Cell Count (Fibroblast; [5]): 177 and 166
Population Apoptotic (%) (Fibroblast; [6]): 85% and 75%
Population Fragmented Nuclei (%) (Fibroblast; [6]): 22% and 31%
Population Healthy Nuclei (%) (Fibroblast; [6]): 65% and 59%
Population Hoechst High Intensity Objects (%) (Fibroblast; [6]): 7% and 3%
Population Membrane Permeable-Phenotype (%) (Fibroblast; [6]): 0% and 3%
Population Mitochondria Different-Phenotype (%) (Fibroblast; [6]): 43% and 24%
Population Mitotic Cells (%) (Fibroblast; [6]): 14% and 25%
Population Normal (%) (Fibroblast; [6]): 92% and 96%
Population Pyknosed Nuclei (%) (Fibroblast; [6]): 12% and 8%
Population Tubulin-Different-Phenotype (%) (Fibroblast; [6]): 92% and 74%
Total Cell Count (Fibroblast; [6]): 189 and 241
Population Apoptotic (%) (HEK-293T; [1]): 37% and 52%
Population Fragmented Nuclei (%) (HEK-293T; [1]): 5% and 8%
Population Healthy Nuclei (%) (HEK-293T; [1]): 83% and 78%
Population Hoechst High Intensity Objects (%) (HEK-293T; [1]): 7% and 8%
Population Membrane Permeable-Phenotype (%) (HEK-293T; [1]): 0%
Population Mitochondria Different-Phenotype (%) (HEK-293T; [1]): 53% and 66%
Population Mitotic Cells (%) (HEK-293T; [1]): 62% and 47%
Population Normal (%) (HEK-293T; [1]): 92% and 91%
Population Pyknosed Nuclei (%) (HEK-293T; [1]): 11% and 13%
Population Tubulin-Different-Phenotype (%) (HEK-293T; [1]): 40% and 34%
Total Cell Count (HEK-293T; [1]): 446 and 316
Population Apoptotic (%) (HEK-293T; [2]): 63% and 64%
Population Fragmented Nuclei (%) (HEK-293T; [2]): 8%
Population Healthy Nuclei (%) (HEK-293T; [2]): 49% and 67%
Population Hoechst High Intensity Objects (%) (HEK-293T; [2]): 22% and 25%
Population Membrane Permeable-Phenotype (%) (HEK-293T; [2]): 0%
Population Mitochondria Different-Phenotype (%) (HEK-293T; [2]): 96% and 97%
Population Mitotic Cells (%) (HEK-293T; [2]): 36% and 35%
Population Normal (%) (HEK-293T; [2]): 77% and 74%
Population Pyknosed Nuclei (%) (HEK-293T; [2]): 42% and 23%
Population Tubulin-Different-Phenotype (%) (HEK-293T; [2]): 88% and 82%
Total Cell Count (HEK-293T; [2]): 292 and 209
Population Apoptotic (%) (HEK-293T; [3]): 33% and 41%
Population Fragmented Nuclei (%) (HEK-293T; [3]): 9% and 12%
Population Healthy Nuclei (%) (HEK-293T; [3]): 79% and 78%
Population Hoechst High Intensity Objects (%) (HEK-293T; [3]): 6% and 4%
Population Membrane Permeable-Phenotype (%) (HEK-293T; [3]): 1%
Population Mitochondria Different-Phenotype (%) (HEK-293T; [3]): 28% and 46%
Population Mitotic Cells (%) (HEK-293T; [3]): 66% and 58%
Population Normal (%) (HEK-293T; [3]): 93% and 95%
Population Pyknosed Nuclei (%) (HEK-293T; [3]): 11% and 8%
Population Tubulin-Different-Phenotype (%) (HEK-293T; [3]): 26% and 19%
Total Cell Count (HEK-293T; [3]): 585 and 438

From ChEMBL document CHEMBL5724801, “EUbOPEN Chemogenomics Library - Multiplex” (2024)
